Test results published in ChEMBL document CHEMBL1124636, “3,4-Dihydro-2H-1-benzopyran-2-carboxylic acids and related compounds as leukotriene antagonists” (J Med Chem, 1989).

Experiments:
[1] = molecular target: T1, Cysteinyl leukotriene receptor 1 (Cavia porcellus) (UniProt Q2NNR5); assay: (§1) Inhibition of leukotriene D4 induced bronchoconstriction in anesthetized guinea pigs after aerosol administration as 1% solution; settings: concentration not given here
T1 sequence (whole entry): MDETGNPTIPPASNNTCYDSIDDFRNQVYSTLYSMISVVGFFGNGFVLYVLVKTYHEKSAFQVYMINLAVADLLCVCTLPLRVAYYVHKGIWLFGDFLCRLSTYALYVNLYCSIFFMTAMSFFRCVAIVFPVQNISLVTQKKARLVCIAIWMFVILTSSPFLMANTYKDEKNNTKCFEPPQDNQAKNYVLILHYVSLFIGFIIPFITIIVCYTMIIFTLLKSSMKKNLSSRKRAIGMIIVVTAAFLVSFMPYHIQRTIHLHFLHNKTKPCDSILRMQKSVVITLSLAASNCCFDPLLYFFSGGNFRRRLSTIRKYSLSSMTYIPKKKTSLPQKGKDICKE
Summary of the method: (§2)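 Guinea pigs given propranolol 0.1 mg/kg iv 5 min before 5-min ultrasonic nebulizer exposure to aqueous, NaOH-neutralized drug (% w/v) or distilled water, breathing spontaneously. LTD4 50 µg/kg iv 30 s after exposure; tracheal pressure change.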

[2] = molecular target: T1, Cysteinyl leukotriene receptor 1 (Cavia porcellus); assay: (§3) Inhibition of leukotriene D4 induced bronchoconstriction in anesthetized guinea pigs after intravenous administration at a dose of 10 mg/kg; format: organism-based; set-up: dose 10 mg/kg
Summary of the method: (§4)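 Male Hartley guinea pigs, 400–600 g, urethane 2 g/kg ip, jugular cannula, propranolol 0.1 mg/kg iv 5 min before challenge, succinylcholine 1.2 mg/kg iv, ventilated. Vehicle or drug iv 30 s before LTD4 25 µg/kg iv; tracheal pressure change.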

[3] = molecular target: T1, Cysteinyl leukotriene receptor 1 (Cavia porcellus); assay: Inhibitory activity of compound to block binding of radiolabeled Cysteinyl leukotriene D4 receptor sites in homogenized guinea pig lung at 10 uM
Summary of the method: (§5)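 Lung from male Hartley guinea pigs (400–500 g), homogenized in sucrose/Tris pH 7.5 with protease inhibitors; 30000g membrane pellet in 10 mM PIPES pH 7.5, 50 mM NaCl. Binding: Tyrode, 0.1% BSA, 1 mM glycine, 1 mM cysteine, 3.5 nM [3H]LTD4, 100–200 µg protein, 20 °C, 30 min; glass-fiber filtration. Nonspecific with 10^-6 M LTD4. Triplicate screen at 10 µM; IC50 by linear regression.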

Cavia porcellus [4] = assay: as §1; format: functional, organism-based; summary of the method: as §2
Cavia porcellus [5] = assay: as §1; format: functional; summary of the method: as §2
Cavia porcellus [6] = assay: as §3; format: functional; settings: for ED50: read-out: ID50 (the source's name); summary of the method: as §4
Cavia porcellus [7] = assay: Inhibition of leukotriene D4 induced bronchoconstriction in anesthetized guinea pigs after intravenous administration; format: functional; settings: read-out: ID50 (the source's name); summary of the method: as §4
[8] = molecular target: Cysteinyl leukotriene receptor (Cavia porcellus); assay: Inhibitory activity to block binding of [3H]leukotriene D4 to LTD4 receptor sites in homogenized guinea pig lung
[9] = test system: Cysteinyl leukotriene receptor (Cavia porcellus); assay: Inhibitory activity to block binding of [3H]leukotriene D4 to LTD4 receptor sites in homogenized guinea pig lung at 10 uM
[10] = molecular target: Dual specificity calcium/calmodulin-dependent 3',5'-cyclic nucleotide phosphodiesterase 1A (Bos taurus, UniProt P14100); assay: Inhibition of bovine heart Phosphodiesterase 1A
Chain of Dual specificity calcium/calmodulin-dependent 3',5'-cyclic nucleotide phosphodiesterase 1A (P14100 whole entry): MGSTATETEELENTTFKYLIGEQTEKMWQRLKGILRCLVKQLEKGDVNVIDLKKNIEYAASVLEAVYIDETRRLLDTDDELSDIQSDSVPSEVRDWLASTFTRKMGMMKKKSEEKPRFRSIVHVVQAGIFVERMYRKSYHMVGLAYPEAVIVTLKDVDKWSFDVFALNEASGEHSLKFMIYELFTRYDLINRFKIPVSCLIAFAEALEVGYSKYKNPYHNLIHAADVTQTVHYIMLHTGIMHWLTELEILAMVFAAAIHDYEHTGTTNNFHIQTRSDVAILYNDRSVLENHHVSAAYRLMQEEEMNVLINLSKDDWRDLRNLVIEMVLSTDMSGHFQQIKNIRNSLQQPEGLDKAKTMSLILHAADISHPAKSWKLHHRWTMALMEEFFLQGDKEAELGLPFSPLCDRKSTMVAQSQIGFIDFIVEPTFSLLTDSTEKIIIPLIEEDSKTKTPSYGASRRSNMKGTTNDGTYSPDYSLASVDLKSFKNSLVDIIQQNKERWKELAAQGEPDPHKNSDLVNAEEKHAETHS

Cavia porcellus [11] = assay: In vivo guinea pig bronchoconstriction against leukotriene C4 when administered a compound dose (mg/kg) intravenously; format: functional; settings: Lung, iv, read-out: ID50 (the source's name)
Cavia porcellus [12] = assay: In vivo guinea pig bronchoconstriction against leukotriene D4 when administered a compound dose (mg/kg) intravenously; format: functional; settings: Lung, iv, read-out: ID50 (the source's name); summary of the method: as §4
Cavia porcellus [13] = species: Cavia porcellus; assay: In vitro activity to inhibit leukotriene D4 induced contraction of guinea pig trachea; format: functional; settings: read-out: pA2 (converted)
Summary of the method: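 Guinea pig tracheal smooth muscle contracted by LTD4; pA2 and Schild slope reported.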

Cavia porcellus [14] = species: Cavia porcellus; assay: In vitro activity to inhibit SRS-A induced contraction of guinea pig ileum
[15] = molecular target: T2, Cysteinyl leukotriene receptor 1 (Cavia porcellus, UniProt Q2NNR5); assay: Inhibitory activity of compound to block binding of [3H]leukotriene D4 to Cysteinyl leukotriene D4 receptor sites in homogenized guinea pig lung; summary of the method: as §5
T2 sequence (Q2NNR5 whole entry): T1 sequence (whole entry)

[16] = test system: Cysteinyl leukotriene receptor (Cavia porcellus); assay: Inhibitory activity to block binding of [3H]leukotriene D4 to Cysteinyl leukotriene D4 receptor sites in homogenized guinea pig lung at 10 uM
Rattus norvegicus = species: Rattus norvegicus; assay: Inhibitory activity to inhibit Inophore-induced arachidonic acid metabolism (inhibition of LTB4 formation) in rat; format: functional, organism-based
Summary of the method: (§6)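 Rat peritoneal macrophages adhered 90 min at 37 °C, labeled with [14C]arachidonic acid 90 min, washed. Compound 30 min at 37 °C, then A23187 0.5 µM for 20 min. LTB4 and PGE2 in medium by radioimmunoassay.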

[17] = Inhibitory activity to inhibit Inophore-induced arachidonic acid metabolism (inhibition of PGE-2 formation) in rat; format: functional; summary of the method: as §6
[18] = molecular target: T1, Cysteinyl leukotriene receptor 1 (Cavia porcellus); assay: Inhibition of leukotriene D4 induced bronchoconstriction in anesthetized guinea pigs after intravenous administration at a dose of 1 mg/kg; format: organism-based; set-up: dose 1 mg/kg
[19] = molecular target: T1, Cysteinyl leukotriene receptor 1 (Cavia porcellus); assay: Inhibitory activity of compound to block binding of radiolabeled leukotriene D4 to receptor sites in homogenized guinea pig lung at 10 uM; summary of the method: as §5
[20] = molecular target: T1, Cysteinyl leukotriene receptor 1 (Cavia porcellus); assay: as §3; format: functional, organism-based; set-up: dose 10 mg/kg; summary of the method: as §4
[21] = test system: Cysteinyl leukotriene receptor (Cavia porcellus); assay: Inhibitory activity of compound to block binding of radiolabeled leukotriene D4 to receptor sites in homogenized guinea pig lung at 10 uM
[22] = molecular target: T1, Cysteinyl leukotriene receptor 1 (Cavia porcellus); settings: Lung, 10 uM
[23] = test system: Cysteinyl leukotriene receptor 1 (Cavia porcellus); assay: Inhibitory activity of compound to block binding of radiolabeled Cysteinyl leukotriene D4 receptor sites in homogenized guinea pig lung at 10 uM

| SMILES | Inhibition (Cavia porcellus [5]) [%] | inhibition in vivo at 10 mg/kg (Cavia porcellus [6]) [%] | IC50 [8] [µM] | inhibition [9] [%] | further results |
| --- | --- | --- | --- | --- | --- |
| CCCCCCCCCCCCc1ccccc1C(SCCC(=O)O)SCCC(=O)O | – | – | – | – | inhibition [1]: 39%; inhibition [2]: 29%; inhibition [3]: 24% |
| COc1cc(C(=O)NS(=O)(=O)c2ccccc2)ccc1Cn1ncc2ccc(NC(=O)OC3CCCC3)cc21 [ICI-198615] | 99 | 100 | 0.001 | 98 | IC50 (Cavia porcellus [4]): 0.006 % conc; ED50 (Cavia porcellus [7]): 0.03 mg/kg |
| CCCc1c(OCCCOc2cc(NC(=O)c3nn[nH]n3)c(C)cc2Cl)ccc(C(C)=O)c1O [CGP-35949] | – | 49 | 1 | 94 | – |
| Cn1c(=O)c2[nH]cnc2n(C)c1=O [THEOPHYLLINE] | – | – | – | – | IC50 [10]: 500 µM |
| CCCc1c(OCCCCCOc2cc3c(cc2C(C)=O)CC[C@H](C(=O)O)O3)ccc(C(C)=O)c1O | – | – | – | – | ED50 (Cavia porcellus [11]): 6 mg/kg; ED50 (Cavia porcellus [12]): 4 mg/kg; Kb (Cavia porcellus [13]): 0.794 µM; IC50 (Cavia porcellus [14]): 0.1 µM |
| CCCc1c(OCc2cccc(COc3cc4c(cc3C(C)=O)CCC(C(=O)O)O4)c2)ccc(C(C)=O)c1O (stereo unspecified) | 28 | 20 | – | – | IC50 [15]: 7 µM; inhibition [16]: 60% |
| CCCc1c(OCCCCCOc2cc3c(cc2C(C)=O)CCC(C)(C(=O)O)O3)ccc(C(C)=O)c1O (stereo unspecified) | 85 | 50 | 6 | 64 | IC50 (Cavia porcellus [4]): 0.2 % conc; ED50 (Cavia porcellus [7]): 10 mg/kg |
| COc1ccc2c(c1)c(CC(=O)O)c(C)n2C(=O)c1ccc(Cl)cc1 [INDOMETHACIN] | – | – | – | – | IC50 (Rattus norvegicus): 60 µM; IC50 [17]: 0.1 µM |
| CCCc1c(OCCCCCOc2c(C(C)=O)cc3c(c2CCC)OC(C(=O)O)CC3)ccc(C(C)=O)c1O (stereo unspecified) | – | – | – | – | inhibition [1]: 44% |
| CCCc1c(OCCCOc2cc3c(cc2C(C)=O)CCC(C(=O)O)O3)ccc(C(C)=O)c1O (stereo unspecified) | 31 | 35 | – | – | IC50 [15]: 6 µM; inhibition [16]: 63% |
| CCCc1c(OCCCCCOc2cc3c(cc2C(C)=O)CCC(C(=O)O)O3)ccc(C=O)c1O (stereo unspecified) | – | – | – | – | inhibition [18]: 0%; inhibition [19]: 0% |
| CCCc1c(OCCCCCOc2ccc3c(c2C(C)=O)OC(C(=O)O)CC3)ccc(C(C)=O)c1O (stereo unspecified) | 1 | 19 | 5 | 72 | – |
| CCCc1c(O)c(C(C)=O)cc(O)c1OCCCCCOc1cc2c(cc1C(C)=O)CCC(C(=O)O)O2 (stereo unspecified) | – | – | – | – | inhibition [20]: 0%; Inhibition [21]: 0% |
| CCCc1c(OCCCCCOc2cc3c(cc2C(C)=O)CCC(CCC)(C(=O)O)O3)ccc(C(C)=O)c1O (stereo unspecified) | 51 | 56 | – | – | IC50 [15]: 2 µM; IC50 (Cavia porcellus [4]): 0.9 % conc; ED50 (Cavia porcellus [7]): 8 mg/kg; inhibition [22]: 70% |
| O=C(O)CCSC(SCCC(=O)O)c1ccccc1CCCCCCCCc1ccccc1 | 58 | 20 | – | – | Inhibition [21]: 81% |
| CCCc1c(OCCCCCOc2cc3c(cc2C(C)=O)CCC(CCC(=O)O)O3)ccc(C(C)=O)c1O (stereo unspecified) | 31 | 86 | 2 | 94 | ED50 (Cavia porcellus [6]): 5 mg/kg |
| CCCc1c(OCCCCCOc2cc3c(cc2C(C)=O)CCC2(CCC(C(=O)O)CC2)O3)ccc(C(C)=O)c1O (stereo unspecified) | 83 | 32 | 4 | 81 | IC50 (Cavia porcellus [4]): 0.08 % conc |
| CC(C)c1ccc2c(c1)c(SC(C)(C)C)c(CC(C)(C)C(=O)O)n2Cc1ccc(Cl)cc1 | – | – | – | – | IC50 (Rattus norvegicus): 0.2 µM; IC50 [17]: 5 µM |
| CCCc1c(OCCCCCCCOc2cc3c(cc2C(C)=O)CCC(C(=O)O)O3)ccc(C(C)=O)c1O (stereo unspecified) | 44 | – | – | – | inhibition [19]: 39%; inhibition [23]: 39% |
| CC(C)C(C)c1nc2c(=O)[nH]c(=O)[nH]c2[nH]1 (stereo unspecified) | – | – | – | – | IC50 [10]: 100 µM |
| CCCc1c(OCCCCCOc2cc(OCC(=O)O)ccc2C(C)=O)ccc(C(C)=O)c1O | 46 | 20 | 5 | 65 | IC50 (Cavia porcellus [4]): 1 % conc |
| CCCc1c(OCCCCCOc2cc3c(cc2C(C)=O)CCC(C(=O)O)C3)ccc(C(C)=O)c1O (stereo unspecified) | 23 | 51 | – | – | IC50 [15]: 7 µM; ED50 (Cavia porcellus [6]): 10 mg/kg; inhibition [16]: 65% |
| CCCc1c(OCCC(C)(C)CCOc2cc3c(cc2C(C)=O)CCC(C(=O)O)O3)ccc(C(C)=O)c1O (stereo unspecified) | 23 | 15 | 7 | 68 | – |
| CCCc1c(OCCCCCCOc2cc3c(cc2C(C)=O)CCC(C(=O)O)O3)ccc(C(C)=O)c1O (stereo unspecified) | 36 | 66 | – | – | IC50 [15]: 5 µM; ED50 (Cavia porcellus [7]): 5 mg/kg; inhibition [16]: 96% |
| CCCc1c(OCCCCCOc2cc3c(cc2C(C)=O)CCC(C(=O)NS(=O)(=O)c2ccccc2)O3)ccc(C(C)=O)c1O (stereo unspecified) | 53 | 26 | 2 | 87 | IC50 (Cavia porcellus [4]): 1 % conc |
